Sampled rows, rich in hits. Any-hit rate of the full collection: about 2.4%.
CSN inh = blocks human CSN-mediated cullin deneddylation; Purified CSN, SCF-Nedd8-OG deneddylation, fluorescence polarization; inhibition, % at 12.5 µM; 360,000 compounds, 0.38% hits; AID 651999;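 active means pattern-corrected inhibition above about 35%, with an unprinted fluorescence ratio check between 0.5 and 1.5, limit read from the data, passing the limit was not always enough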;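 further: 0% = enzyme with substrate and 100% = substrate without enzyme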
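assay system = purified human Csn5 enzyme expressed in HEK293T cells | amount = 0.24 nM enzyme | buffer or medium = Tris/NaCl/DTT buffer, pH 7.5 | reagent = 10 nM SCFSkp2-Nedd8OG | compound = one concentration, 12.5 µM, 0.25% DMSO | times = 90 min reaction at room temperature | signal = FP | read-out basis = % inhibition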
TbMetRS inhib = blocks T. brucei methionyl-tRNA synthetase activity; purified T. brucei MetRS, ATP depletion, Kinase-Glo luminescence; inhibition, % at 11.9 µM; 360,000 compounds, 0.4% hits;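 active means inhibition above a per-plate cutoff of the control wells' mean inhibition plus 3 SD, cut at about 5.5% in these data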;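 further: 0% = DMSO wells median and 100% = median of wells with control inhibitor compound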
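Dosing: 11.9 µM compound single dose, 0.9% DMSO; Assay system: purified T. brucei MetRS enzyme; Measured by: Kinase-Glo luciferase luminescence reporting remaining unconsumed ATP; Schedule: 15 min plus 2 h at 25 °C.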
HNF4A DNA FP = change in binding of human HNF4 alpha to DNA | HNF4a-FITC DNA binding, fluorescence polarization, 1 h | activity change, % at 10 µM | 360,000 compounds, 0.3% hits | AID 1224865; in the data active means activity change above about 30%, passing the limit was not always enough
Rpn11 block = inhibitors of human proteasome Rpn11; O00487; human 26S proteasome, Ub4-pepOG fluorescence polarization; 20S core pre-blocked with epoxomicin; inhibition, % at 20 µM; 360,000 compounds, 0.59% hits;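 active means inhibition at 20 µM, scaled to each plate's controls, above about 33%, limit read from the data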
Neddylation inh = cullin neddylation inhibition; P61081+Q13564; TR-FRET cullin neddylation, biochemical; inhibition, % at 25 µM; 360,000 compounds, 0.58% hits; in the data active means inhibition above about 36%
PREPL inh = human PREPL enzyme inhibition. inhibition, % at 5.96 µM. 320,000 compounds, 0.68% hits. recombinant PREPL, fluorescence polarization activity-based probe. AID 2751. Q4J6C6; in the data active means inhibition above about 43%;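 further: 0% = enzyme with DMSO and 100% = wells lacking enzyme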
Target sequence (Q4J6C6 whole entry, looked up): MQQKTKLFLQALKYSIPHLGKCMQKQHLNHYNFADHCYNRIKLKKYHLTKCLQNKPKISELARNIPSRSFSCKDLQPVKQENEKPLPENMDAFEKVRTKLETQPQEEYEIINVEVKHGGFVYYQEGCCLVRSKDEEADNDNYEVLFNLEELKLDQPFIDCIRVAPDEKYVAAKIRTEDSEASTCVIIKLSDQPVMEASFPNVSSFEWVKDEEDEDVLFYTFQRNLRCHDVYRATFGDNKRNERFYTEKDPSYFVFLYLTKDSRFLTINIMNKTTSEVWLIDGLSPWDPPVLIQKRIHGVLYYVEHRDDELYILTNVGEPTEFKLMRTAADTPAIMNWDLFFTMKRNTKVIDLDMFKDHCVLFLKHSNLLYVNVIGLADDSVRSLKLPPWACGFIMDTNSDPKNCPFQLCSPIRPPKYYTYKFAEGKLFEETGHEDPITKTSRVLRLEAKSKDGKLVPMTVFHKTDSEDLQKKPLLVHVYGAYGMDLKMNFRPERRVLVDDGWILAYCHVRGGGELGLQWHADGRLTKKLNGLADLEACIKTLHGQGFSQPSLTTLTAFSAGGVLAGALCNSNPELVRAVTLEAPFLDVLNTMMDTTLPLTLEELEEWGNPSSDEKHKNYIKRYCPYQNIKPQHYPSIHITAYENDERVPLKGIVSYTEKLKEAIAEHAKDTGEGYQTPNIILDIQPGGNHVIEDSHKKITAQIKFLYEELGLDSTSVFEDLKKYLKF
* marks the source's active call; other numbers are inactive results; x = no result given; + = active, no number; ! = not confirmed by another sample.

SMILES	CSN inh	TbMetRS inhib	HNF4A DNA FP	Rpn11 block	Neddylation inh	PREPL inh
CC(=O)Nc1ccc(N=Cc2c(O)ccc3ccccc23)cc1	42	0	77*	x	-98	1
CN(C)c1cccc(C(=O)NCc2ccccc2Cl)c1	7	-1	0	2	34	10
CC1(C(=O)NS(=O)(=O)c2ccc(C#N)cc2)CCN1C(=O)C1(c2ccccc2)CC1 (centres undefined)	-2	0	0	2	6	x
O=C(Cn1cnc([N+](=O)[O-])c1)Nc1cc(Oc2ccc(Cl)cc2Cl)cc([N+](=O)[O-])c1	1	78*	0	-2	-19	22
NC(=O)C1Cc2ccccc2CN1C(=O)c1nn(Cc2ccccc2)c(=O)c2ccccc12 (centres undefined)	5	0	5	-3	2	-2
Cc1ccc2nc(SCc3ccc([N+](=O)[O-])cc3)[nH]c2c1	1	19*	-6	-3	-34	7
C[n+]1cccc2cccc([O-])c21	30	1	-17	-56	55*	x
CSC1SCC2C(=O)N(C)C(C(C)C)C(=O)OCC(NC(=O)c3cnc4ccccc4n3)C(=O)NC(C)C(=O)N(C)C1C(=O)N(C)C(C(C)C)C(=O)OCC(NC(=O)c1cnc3ccccc3n1)C(=O)NC(C)C(=O)N2C (centres undefined)	6	0	-47	2	-13	x
COc1cccc(CNC(=O)COC(=O)CCS(=O)(=O)c2ccc(C)cc2)c1	0	0	-7	-8	9	x
CCOC(=O)C1CCc2c(ccc3ccccc23)N1CCC#N (centres undefined)	2	0	-2	-1	47*	x
Cc1cc2nc(-c3ccco3)c(Cc3cccc(Cl)c3)n2c(C)c1Br	36*	0	6	x	-119	x
Cc1ccc(CNC(=O)CSc2nc3ccccc3[nH]2)cc1	2	3	-1	-4	-6	-4
O=C(CSc1nc2ncc(Br)cc2[nH]1)Nc1ccc2c(c1)OCO2	-5	67*	-3	-4	-21	6
CCN(CC)C(=O)c1sc2nc(-c3cccs3)cc(-c3ccc(Cl)cc3)c2c1N	2	0	10	37*	-47	1
COc1ccc2c(c1)CCC1C2=NN(/C(C)=C\C(C)=O)C1c1ccc(F)cc1 (centres undefined)	30	-1	53*	51*	15	-1
O=C(NC1CCCC1)c1cnn2c(C(F)(F)F)cc(-c3ccc4c(c3)OCO4)nc12	22	-1	70*	x	19	17
Cc1cc(/C=C2/SC(=S)N(c3cccc(C(F)(F)F)c3)C2=O)c(C)n1-c1cccnc1	53*	0	64*	37	-6	0
CCOc1ccccc1N1CC(C(=O)NNC(=O)c2ccc(F)cc2)CC1=O (centres undefined)	+	-1	-3	-4	7	0
CC(C)(C(=O)N1CCC1(C)C(=O)NC1Cc2ccccc2C1)c1ccccc1 (centres undefined)	5	0	-2	0	-6	x
CCN(CC)c1ccc(/C=N/NC(=O)c2cccc(N3CCCC3=O)c2)cc1	-3	0	-1	2	57*	11
Cc1cc(OCC(=O)Nc2ccc(N3CCN(C(=O)c4ccco4)CC3)cc2)cc(C)c1Cl	18	-1	-6	-1	7	24
Cc1ccc(-c2csc(N3CCN(c4cc5c(cc4Cl)nc(C)n5CCN4CCCCC4)CC3)n2)cc1	2	0	7	17	13	33
CSc1nnnn1CCn1nnnc1SC	51*	-1	-5	-4	-6	5
Nc1nc(-c2ccccc2)nc2nonc12	2	0	-3	-1	11	x
CCOC(=O)N1CCN(c2ncnc3c2[nH]c2ccc(OC)cc23)CC1	-4	-1	0	-7	x	19
O=C(NCC(O)c1ccccc1)c1cccs1 (centres undefined)	2	-1	-2	-6	-1	6
CC(C)Oc1ccc(S(=O)(=O)N2CCOCC2)cc1NC(=O)c1cc([N+](=O)[O-])ccc1N1CCOCC1	-3	0	-1	-2	-18	-1

From PubChem BioAssay
